According to ChEMBL document CHEMBL4184332, “Discovery of Novel Nonsteroidal Anti-Inflammatory Drugs and Carbonic Anhydrase Inhibitors Hybrids (NSAIDs-CAIs) for the Management of Rheumatoid Arthritis” (J Med Chem, 2018):
Activity calls are given as the source filed them.

Columns and labels:
Carbonic anhydrase 2 = Carbonic anhydrase 2 (Homo sapiens, UniProt P00918); test: Inhibition of recombinant human carbonic anhydrase-2 incubated for 15 mins by stopped-flow CO2 hydrase assay
Carbonic anhydrase 12 [1] = target: T1, Carbonic anhydrase 12 (Homo sapiens, UniProt O43570); test: Inhibition of recombinant human carbonic anhydrase-12 incubated for 15 mins by stopped-flow CO2 hydrase assay
T1 sequence (O43570 whole entry): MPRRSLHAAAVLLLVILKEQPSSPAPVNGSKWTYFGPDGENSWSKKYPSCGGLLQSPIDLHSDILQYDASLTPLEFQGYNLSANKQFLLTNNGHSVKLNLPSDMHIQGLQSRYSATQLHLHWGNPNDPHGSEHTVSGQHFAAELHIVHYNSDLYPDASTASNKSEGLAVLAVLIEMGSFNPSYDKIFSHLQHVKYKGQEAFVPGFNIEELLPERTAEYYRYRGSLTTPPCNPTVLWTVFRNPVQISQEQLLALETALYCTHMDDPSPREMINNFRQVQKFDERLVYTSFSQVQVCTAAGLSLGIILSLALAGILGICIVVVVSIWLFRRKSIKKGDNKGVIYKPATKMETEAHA

Carbonic anhydrase 4 = Carbonic anhydrase 4 (Homo sapiens, UniProt P22748); test: Inhibition of recombinant human carbonic anhydrase-4 incubated for 15 mins by stopped-flow CO2 hydrase assay
Carbonic anhydrase 4, sequence (P22748 whole entry, the tested form may be a part): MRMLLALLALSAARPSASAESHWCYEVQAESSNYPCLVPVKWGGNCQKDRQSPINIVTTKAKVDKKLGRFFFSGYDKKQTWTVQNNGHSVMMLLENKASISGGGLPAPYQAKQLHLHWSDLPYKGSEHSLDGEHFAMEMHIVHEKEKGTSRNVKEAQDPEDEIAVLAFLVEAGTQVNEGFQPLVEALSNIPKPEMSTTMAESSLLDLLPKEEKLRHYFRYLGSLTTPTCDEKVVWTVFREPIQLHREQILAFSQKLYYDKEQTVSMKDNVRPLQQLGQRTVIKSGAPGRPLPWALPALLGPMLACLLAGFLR

Carbonic anhydrase 9 = Carbonic anhydrase 9 (Homo sapiens, UniProt Q16790); test: Inhibition of recombinant human carbonic anhydrase-9 catalytic domain incubated for 15 mins by stopped-flow CO2 hydrase assay
Carbonic anhydrase 1 [2] = target: T2, Carbonic anhydrase 1 (Homo sapiens, UniProt P00915); test: Inhibition of recombinant human carbonic anhydrase-1 incubated for 15 mins by stopped-flow CO2 hydrase assay
Target sequence in this assay (P00915 whole entry): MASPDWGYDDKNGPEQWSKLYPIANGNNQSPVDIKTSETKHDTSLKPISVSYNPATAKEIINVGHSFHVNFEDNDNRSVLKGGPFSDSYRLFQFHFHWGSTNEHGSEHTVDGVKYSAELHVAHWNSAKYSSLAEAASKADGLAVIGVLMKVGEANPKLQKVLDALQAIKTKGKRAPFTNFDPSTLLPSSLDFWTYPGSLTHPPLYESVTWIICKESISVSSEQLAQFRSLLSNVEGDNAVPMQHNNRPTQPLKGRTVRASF

Carbonic anhydrase 1 [3] = target: T2, Carbonic anhydrase 1; test: Potency index, ratio of acetazolamide Ki to test compound Ki for recombinant human carbonic anhydrase-1
Outline: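 Recombinant human CA, made in house, in a stopped-flow CO₂ hydration assay. Conditions: 20 mM Hepes pH 7.5, 20 mM Na₂SO₄, 0.2 mM phenol red read at 557 nm, CO₂ 1.7-17 mM. Enzyme and inhibitor were preincubated 15 min at room temperature. Initial rates were corrected for the uncatalyzed rate. Ki came from nonlinear least squares, mean of three measurements. The ratio uses the acetazolamide Ki.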
Target sequence in this assay (P00915 2-261 limits assumed): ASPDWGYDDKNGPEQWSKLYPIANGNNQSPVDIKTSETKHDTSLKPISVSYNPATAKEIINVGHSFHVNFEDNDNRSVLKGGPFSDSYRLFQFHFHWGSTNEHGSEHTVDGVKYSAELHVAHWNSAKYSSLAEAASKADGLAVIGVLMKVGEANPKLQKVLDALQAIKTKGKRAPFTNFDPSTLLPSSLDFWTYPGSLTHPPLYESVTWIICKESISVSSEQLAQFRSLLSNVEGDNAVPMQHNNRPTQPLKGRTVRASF

Carbonic anhydrase 12 [4] = target: T1, Carbonic anhydrase 12; test: Potency index, ratio of acetazolamide Ki to test compound Ki for recombinant human carbonic anhydrase-12
Rattus norvegicus [5] = test: Antiarthritic activity in CFA-induced Sprague-Dawley rat rheumatoid arthritis model assessed as decrease in difference between weight burden on contralateral and ipsilateral paw at 6.2 mg/kg, po measured up to 75 mins by incapacitance test; assay type: functional, organism-based
Rattus norvegicus [6] = test: Antiarthritic activity in CFA-induced Sprague-Dawley rat rheumatoid arthritis model assessed as increase in tolerated weight on ipsilateral paw at 6.2 mg/kg, po measured at 15 mins by paw pressure test; assay type: functional, organism-based
Outline: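 Rats: Sprague Dawley, 200-250 g, given 50 μl CFA intra-articularly into the tibiotarsal joint; controls got saline. On day 14, compounds in 1% CMC were given orally. An analgesimeter applied increasing pressure to the dorsal hind paw with a blunt conical probe until vocalization or withdrawal, read in grams, cut-off 120 g. Rats below 40 g or above 75 g before dosing were excluded. Values are mean (S.E.M.) of 8 rats from 2 experiments.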

Q: Which results are given for `NS(=O)(=O)c1ccc(OCCNC(=O)Cc2ccccc2Nc2c(Cl)cccc2Cl)cc1`?
A: Ki (Carbonic anhydrase 2): 187 nM; Ki (Carbonic anhydrase 12 [1]): 57.6 nM; Ki (Carbonic anhydrase 4): 5480 nM; Ki (Carbonic anhydrase 9): 144 nM; Ki (Carbonic anhydrase 1 [2]): 770 nM

Q: For `CC(C(=O)NCCCOc1ccc(S(N)(=O)=O)cc1)c1cccc(C(=O)c2ccccc2)c1` (racemic), which Ki (Carbonic anhydrase 2) is on record?
A: Its Ki is 5 nM.

Q: What about the Ki (Carbonic anhydrase 12 [1]) of the same compound?
A: Its Ki is 5.2 nM.

Q: What about the Ki (Carbonic anhydrase 4) of the same compound?
A: Its Ki is 77.2 nM.

Q: What about the Ki (Carbonic anhydrase 9) of the same compound?
A: Its Ki is 12.5 nM.

Q: And the Ki (Carbonic anhydrase 1 [2])?
A: Its Ki is 7.1 nM.

Q: How did the Ki (Carbonic anhydrase 2) turn out when `CC(C)Cc1ccc(C(C)C(=O)NCCc2ccc(S(N)(=O)=O)cc2)cc1` (racemic) was run?
A: Its Ki is 9.2 nM.

Q: What about the Ki (Carbonic anhydrase 12 [1]) of the same compound?
A: Its Ki is 93.5 nM.

Q: What about the Ki (Carbonic anhydrase 4) of the same compound?
A: Its Ki is 7300 nM.

Q: And the Ki (Carbonic anhydrase 9)?
A: The Ki was 72.2 nM.

Q: And the Ki (Carbonic anhydrase 1 [2])?
A: The Ki was 79.3 nM.

Q: `CC(C(=O)Nc1ccc(S(N)(=O)=O)cc1)c1ccc(-c2ccccc2)c(F)c1` (racemic) was tested. Which Ki (Carbonic anhydrase 2) did it give?
A: The Ki was 5.5 nM.

Q: What about the Ki (Carbonic anhydrase 12 [1]) of the same compound?
A: The Ki was 40 nM.

Q: And the Ki (Carbonic anhydrase 4)?
A: The Ki was 718 nM.

Q: What about the Ki (Carbonic anhydrase 9) of the same compound?
A: The Ki was 9.2 nM.

Q: What about the Ki (Carbonic anhydrase 1 [2]) of the same compound?
A: Its Ki is 58.5 nM.

Q: How did the Ki (Carbonic anhydrase 2) turn out when `COc1ccc2c(c1)c(CC(=O)Nc1ccc(S(N)(=O)=O)cc1)c(C)n2C(=O)c1ccc(Cl)cc1` was run?
A: Its Ki is 92.5 nM.

Q: And the Ki (Carbonic anhydrase 12 [1])?
A: The Ki was 40.8 nM.

Q: And the Ki (Carbonic anhydrase 4)?
A: The Ki was 4370 nM.

Q: And the Ki (Carbonic anhydrase 9)?
A: The Ki was 58.7 nM.

Q: And the Ki (Carbonic anhydrase 1 [2])?
A: Its Ki is 209 nM.

Q: Which results are given for `CC(C(=O)NCCCCOc1ccc(S(N)(=O)=O)cc1)c1cccc(C(=O)c2ccccc2)c1` (racemic)?
A: Ki (Carbonic anhydrase 2): 6.1 nM; Ki (Carbonic anhydrase 12 [1]): 4.1 nM; Ki (Carbonic anhydrase 4): 92.8 nM; Ki (Carbonic anhydrase 9): 8 nM; Ki (Carbonic anhydrase 1 [2]): 20.9 nM

Q: `CC(C(=O)NCCOc1ccc(S(N)(=O)=O)cc1)c1cccc(C(=O)c2ccccc2)c1` (racemic) was tested. Which Ki (Carbonic anhydrase 2) did it give?
A: Its Ki is 6.7 nM.

Q: And the Ki (Carbonic anhydrase 12 [1])?
A: The Ki was 8.6 nM.

Q: And the Ki (Carbonic anhydrase 4)?
A: Its Ki is 77.7 nM.

Q: And the Ki (Carbonic anhydrase 9)?
A: Its Ki is 76.5 nM.

Q: What about the Ki (Carbonic anhydrase 1 [2]) of the same compound?
A: Its Ki is 21.3 nM.

Q: And the Ratio Ki (Carbonic anhydrase 1 [3])?
A: Its Ratio Ki is 10.

Q: Which results are given for `COc1ccc2c(c1)c(CC(=O)NCCCOc1ccc(S(N)(=O)=O)cc1)c(C)n2C(=O)c1ccc(Cl)cc1`?
A: Ki (Carbonic anhydrase 2): 84.3 nM; Ki (Carbonic anhydrase 12 [1]): 84.1 nM; Ki (Carbonic anhydrase 4): 523 nM; Ki (Carbonic anhydrase 9): 202 nM; Ki (Carbonic anhydrase 1 [2]): 81.7 nM

Q: Which results are given for `CC(C(=O)Nc1ccc(S(N)(=O)=O)cc1)c1cccc(C(=O)c2ccccc2)c1` (racemic)?
A: Ratio Ki (Carbonic anhydrase 12 [4]): 1.97; Ki (Carbonic anhydrase 2): 4.6 nM; Ki (Carbonic anhydrase 12 [1]): 2.9 nM; Ki (Carbonic anhydrase 4): 49.1 nM; Ki (Carbonic anhydrase 9): 5.1 nM; Ki (Carbonic anhydrase 1 [2]): 19.4 nM

Q: How did the Ki (Carbonic anhydrase 2) turn out when `CC1=C(CC(=O)NCCCOc2ccc(S(N)(=O)=O)cc2)c2cc(F)ccc2/C1=C/c1ccc([S+](C)[O-])cc1` (centres undefined) was run?
A: The Ki was 5.4 nM.

Q: And the Ki (Carbonic anhydrase 12 [1])?
A: The Ki was 35 nM.

Q: And the Ki (Carbonic anhydrase 4)?
A: Its Ki is 811 nM.

Q: And the Ki (Carbonic anhydrase 9)?
A: The Ki was 141 nM.

Q: What about the Ki (Carbonic anhydrase 1 [2]) of the same compound?
A: Its Ki is 4.9 nM.

Q: How did the Ki (Carbonic anhydrase 2) turn out when `COc1ccc2c(c1)c(CC(=O)NCCCCOc1ccc(S(N)(=O)=O)cc1)c(C)n2C(=O)c1ccc(Cl)cc1` was run?
A: The Ki was 8.1 nM.

Q: What about the Ki (Carbonic anhydrase 12 [1]) of the same compound?
A: The Ki was 64 nM.

Q: What about the Ki (Carbonic anhydrase 4) of the same compound?
A: The Ki was 8140 nM.

Q: And the Ki (Carbonic anhydrase 9)?
A: The Ki was 7.7 nM.

Q: And the Ki (Carbonic anhydrase 1 [2])?
A: The Ki was 86.5 nM.

Q: Which Ki (Carbonic anhydrase 2) does the source give for `CC1=C(CC(=O)NCCCCOc2ccc(S(N)(=O)=O)cc2)c2cc(F)ccc2/C1=C/c1ccc([S+](C)[O-])cc1` (centres undefined) here?
A: The Ki was 66.4 nM.

Q: And the Ki (Carbonic anhydrase 12 [1])?
A: The Ki was 5 nM.

Q: What about the Ki (Carbonic anhydrase 4) of the same compound?
A: Its Ki is 7740 nM.

Q: What about the Ki (Carbonic anhydrase 9) of the same compound?
A: The Ki was 22 nM.

Q: What about the Ki (Carbonic anhydrase 1 [2]) of the same compound?
A: Its Ki is 93.8 nM.

Q: How did the Ki (Carbonic anhydrase 2) turn out when `CC(C)Cc1ccc(C(C)C(=O)Nc2ccc(S(N)(=O)=O)cc2)cc1` (racemic) was run?
A: The Ki was 32.4 nM.

Q: And the Ki (Carbonic anhydrase 12 [1])?
A: Its Ki is 33 nM.

Q: What about the Ki (Carbonic anhydrase 4) of the same compound?
A: The Ki was 218 nM.

Q: And the Ki (Carbonic anhydrase 9)?
A: The Ki was 13.9 nM.

Q: What about the Ki (Carbonic anhydrase 1 [2]) of the same compound?
A: Its Ki is 40.4 nM.

Q: How did the Activity (Rattus norvegicus [5]) turn out when `O=C(O)Cc1ccccc1Nc1c(Cl)cccc1Cl` was run?
A: Its Activity is “Active”.

Q: What about the Activity (Rattus norvegicus [6]) of the same compound?
A: The Activity was “Active”.

Q: With `COc1ccc2cc(C(C)C(=O)NCCCOc3ccc(S(N)(=O)=O)cc3)ccc2c1` (racemic) as the compound, how does the Ki (Carbonic anhydrase 2) read?
A: The Ki was 5.8 nM.

Q: And the Ki (Carbonic anhydrase 12 [1])?
A: Its Ki is 19.4 nM.

Q: And the Ki (Carbonic anhydrase 4)?
A: The Ki was 220 nM.

Q: And the Ki (Carbonic anhydrase 9)?
A: The Ki was 18.3 nM.

Q: And the Ki (Carbonic anhydrase 1 [2])?
A: Its Ki is 57.6 nM.

Q: For `CC1=C(CC(=O)NCCOc2ccc(S(N)(=O)=O)cc2)c2cc(F)ccc2/C1=C/c1ccc([S+](C)[O-])cc1` (centres undefined), which Ki (Carbonic anhydrase 2) is on record?
A: The Ki was 7.5 nM.

Q: And the Ki (Carbonic anhydrase 12 [1])?
A: The Ki was 65 nM.

Q: What about the Ki (Carbonic anhydrase 4) of the same compound?
A: Its Ki is 6000 nM.

Q: What about the Ki (Carbonic anhydrase 9) of the same compound?
A: The Ki was 103 nM.

Q: What about the Ki (Carbonic anhydrase 1 [2]) of the same compound?
A: The Ki was 87 nM.

Q: Which Ki (Carbonic anhydrase 2) does the source give for `CC(C)Cc1ccc(C(C)C(=O)NCCCCOc2ccc(S(N)(=O)=O)cc2)cc1` (racemic) here?
A: Its Ki is 285 nM.

Q: And the Ki (Carbonic anhydrase 12 [1])?
A: Its Ki is 6.6 nM.

Q: And the Ki (Carbonic anhydrase 4)?
A: Its Ki is 2800 nM.

Q: And the Ki (Carbonic anhydrase 9)?
A: Its Ki is 14 nM.

Q: What about the Ki (Carbonic anhydrase 1 [2]) of the same compound?
A: The Ki was 48.4 nM.

Q: For `NS(=O)(=O)c1ccc(OCCCNC(=O)Cc2ccccc2Nc2c(Cl)cccc2Cl)cc1`, which Ki (Carbonic anhydrase 2) is on record?
A: The Ki was 46.2 nM.

Q: And the Ki (Carbonic anhydrase 12 [1])?
A: The Ki was 59.2 nM.

Q: And the Ki (Carbonic anhydrase 4)?
A: Its Ki is 673 nM.

Q: And the Ki (Carbonic anhydrase 9)?
A: The Ki was 137 nM.

Q: What about the Ki (Carbonic anhydrase 1 [2]) of the same compound?
A: Its Ki is 63.4 nM.
